≈ marks a conversion by molar mass, not a printed value.
Experiments:
Hepatitis C virus [1] = experiment: Antiviral activity against HCV genotype 1a H77 infected in human HuH7 replicon cells assessed as inhibition of viral replication after 3 days by luciferase reporter gene assay; assay type: functional, organism-based, Hepacivirus hominis; details: subtype 1a H77, Huh-7, 72 h
In short: (§1)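 Stable subgenomic replicon cell lines (genotype 1a-H77 or 1b-Con1) carrying a luciferase reporter; compounds added in DMEM with 5% FBS, cells incubated 3 days with or without compound, then lysed and luciferase activity read; EC50 from nonlinear regression fit to 4-parameter logistic equation.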

Hepatitis C virus [2] = experiment: Antiviral activity against HCV genotype 1b Con1 infected in human HuH7 replicon cells assessed as inhibition of viral replication after 3 days by luciferase reporter gene assay; assay type: functional, organism-based, Hepacivirus hominis; details: subtype 1b Con1, Huh-7, 72 h; in short: as §1
[3] = Prodrug conversion in Beagle dog liver assessed as nucleotide triphosphate level at 5 mg/kg, po administered as single dose measured after 4 hrs by LC-MS/MS analysis; assay type: ADME, organism-based, Canis lupus familiaris; details: in vivo
[4] = Prodrug conversion in Beagle dog liver assessed as nucleotide triphosphate level at 5 mg/kg, po co-dosed with 5 mg/kg sofosbuvir measured after 4 hrs by LC-MS/MS analysis; assay type: ADME, organism-based, Canis lupus familiaris; details: in vivo
In short: (§2)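 Beagle dogs (3 per time point) given single oral prodrug 5 mg/kg in EtOH:PEG-400:Phosal 53 MCT (10:30:60, w/w), cassette-dosed with sofosbuvir 5 mg/kg as internal standard; liver biopsies at 4 or 24 h, flash frozen, triphosphate measured by LC-MS/MS.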

[5] = Prodrug conversion in Beagle dog liver assessed as nucleotide triphosphate level at 5 mg/kg, po administered as single dose measured after 24 hrs by LC-MS/MS analysis; assay type: ADME, organism-based, Canis lupus familiaris; details: in vivo
[6] = Prodrug conversion in Beagle dog liver assessed as nucleotide triphosphate level at 5 mg/kg, po co-dosed with 5 mg/kg sofosbuvir measured after 24 hrs by LC-MS/MS analysis; assay type: ADME, organism-based, Canis lupus familiaris; details: in vivo; in short: as §2
[7] = Prodrug conversion in Beagle dog liver assessed as nucleotide triphosphate level at 5 mg/kg, po qd for 4 days and measured at 24 hrs post-last dose by LC-MS/MS analysis; assay type: ADME, organism-based, Canis lupus familiaris; details: in vivo
[8] = Prodrug conversion in Beagle dog liver assessed as nucleotide triphosphate level at 1 mg/kg, po qd for 4 days co-dosed with 5 mg/kg sofosbuvir and measured at 24 hrs post-last dose by LC-MS/MS analysis; assay type: ADME, organism-based, Canis lupus familiaris; details: in vivo
In short: (§3)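 Beagle dogs (3 per time point) dosed orally once daily for 4 days with prodrug (1 or 5 mg/kg) in EtOH:PEG-400:Phosal 53 MCT (10:30:60, w/w) together with sofosbuvir 5 mg/kg; liver biopsy 24 h after final dose, flash frozen, triphosphate by LC-MS/MS.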

[9] = Prodrug conversion in human primary hepatocytes assessed as nucleotide triphosphate level at 100 uM incubated for 4 hrs followed by compound wash-out for 20 hrs and measured following 4 hrs incubation period by LC-MS/MS analysis; assay type: ADME, cell-based, Hepatocyte
In short: (§4)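 Cryopreserved primary human hepatocytes plated ~55,000 viable cells/well on collagen, medium changed after 4–6 h to Williams E maintenance medium with Geltrex 0.35 mg/mL, overnight at 37 °C; prodrug 100 µM for 4 h, then washed; second plate held a further 20 h drug-free; cells washed with ice-cold HBSS, triphosphate measured by LC-MS/MS at 4 or 24 h.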

[10] = Prodrug conversion in human primary hepatocytes assessed as nucleotide triphosphate level at 100 uM incubated for 4 hrs and followed by compound washout for 20 hrs and measured following 24 hrs incubation period by LC-MS/MS analysis; assay type: ADME, cell-based, Hepatocyte; in short: as §4
Hepatitis C virus [11] = experiment: Antiviral activity against HCV genotype 1b Con1 over expressing CES1 infected in human HuH7 replicon cells assessed as inhibition of viral replication after 3 days by luciferase reporter gene assay; assay type: functional, organism-based, Hepacivirus hominis; details: subtype 1b Con1, Huh-7, 72 h
[12] = Distribution coefficient, logD of compound by HT-LCMS analysis; assay type: physicochemical; details: octanol/water
[13] = Aqueous solubility of compound in pH 7.4 phosphate buffer; assay type: physicochemical
[14] = Stability in dog plasma assessed as parent compound remaining after 4 hrs; assay type: ADME, cell-free, Canis lupus familiaris; details: read-out: Stability
In short: (§5)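 Prodrug incubated 4 h at 37 °C in dog or human plasma; result given as percent parent remaining.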

[15] = Stability in human plasma assessed as parent compound remaining after 4 hrs; assay type: ADME, cell-free; details: read-out: Stability; in short: as §5
[16] = Unbound drug level in dog plasma; assay type: ADME, cell-free, Canis lupus familiaris
[17] = Unbound drug level in human plasma; assay type: ADME, cell-free
[18] = Intrinsic clearance in dog hepatocytes; assay type: ADME, cell-based, Canis lupus familiaris, Hepatocyte; details: read-out: CLH (converted)
[19] = Intrinsic clearance in human hepatocytes; assay type: ADME, cell-based, Hepatocyte; details: read-out: CLH (converted)
[20] = Prodrug conversion in Beagle dog liver assessed as increase in nucleotide triphosphate level at 5 mg/kg, po co-dosed with 5 mg/kg sofosbuvir measured after 24 hrs by LC-MS/MS analysis relative to sofosbuvir; assay type: ADME, organism-based, Canis lupus familiaris; details: in vivo; in short: as §2
[21] = Prodrug conversion in human primary hepatocytes assessed as increase in nucleotide triphosphate level at 100 uM incubated for 4 hrs followed by compound wash-out for 20 hrs and measured following 4 hrs incubation period by LC-MS/MS analysis relative to sofosbuvir; assay type: ADME, cell-based, Hepatocyte
[22] = Prodrug conversion in Beagle dog liver assessed as increase in nucleotide triphosphate level at 5 mg/kg, po co-dosed with 5 mg/kg sofosbuvir measured after 4 hrs by LC-MS/MS analysis relative to sofosbuvir; assay type: ADME, organism-based, Canis lupus familiaris; details: in vivo; in short: as §2
[23] = Prodrug conversion in Beagle dog liver assessed as nucleotide triphosphate level at 5 mg/kg, po qd for 4 days co-dosed with 5 mg/kg sofosbuvir and measured at 24 hrs post-last dose by LC-MS/MS analysis; assay type: ADME, organism-based, Canis lupus familiaris; details: in vivo; in short: as §3

CCOC(=O)C(C)(C)N[P@](=O)(OC[C@H]1O[C@@H](n2ccc(=O)[nH]c2=O)[C@@](F)(Br)[C@@H]1O)Oc1ccccc1
EC50 (Hepatitis C virus [1]): 259 nM
EC50 (Hepatitis C virus [2]): 434 nM
Drug metabolism [3]: 43.3 µM
Drug metabolism [4]: 7 µM
Drug metabolism [5]: 42.7 µM
Drug metabolism [6]: 6.64 µM
Drug metabolism [7]: 8.18 µM
Drug metabolism [8]: 10.7 µM
Drug metabolism [9]: 3600 µM
Drug metabolism [10]: 736 µM
EC50 (Hepatitis C virus [11]): 69 nM
logD [12]: 2.86
solubility [13]: 519 µM (≈ 308 µg/mL)
remaining at 4 h [14]: 100%
remaining at 4 h [15]: 98%
fraction unbound [16]: 0.317
fraction unbound [17]: 0.473
CLint scaled [18]: 123 mL/min/kg
CLint scaled [19]: 132 mL/min/kg
fold change (FC) [20]: 5 to 6
fold change (FC) [21]: 30 to 40
fold change (FC) [22]: 5 to 6

CCOC(=O)C(C)(C)N[P@](=O)(OC[C@H]1O[C@@H](n2ccc(=O)[nH]c2=O)[C@](Cl)(Br)[C@@H]1O)Oc1ccccc1
EC50 (Hepatitis C virus [1]): 644 nM
EC50 (Hepatitis C virus [2]): 952 nM
Drug metabolism [3]: 8.83 µM
Drug metabolism [4]: 15.03 µM
Drug metabolism [5]: 2.1 µM
Drug metabolism [6]: 5.44 µM
Drug metabolism [7]: 2.89 µM
Drug metabolism [23]: 11.1 µM
Drug metabolism [9]: 2818 µM
Drug metabolism [10]: 203 µM
EC50 (Hepatitis C virus [11]): 154 nM
logD [12]: 3.11
solubility [13]: > 200 µM
remaining at 4 h [14]: 86%
remaining at 4 h [15]: 100%
fraction unbound [16]: 0.133
fraction unbound [17]: 0.24
CLint scaled [18]: 200 mL/min/kg
CLint scaled [19]: 268 mL/min/kg
fold change (FC) [21]: 30 to 40

Source: ChEMBL document CHEMBL4609978, “Synthesis and evaluation of 2'-dihalo ribonucleotide prodrugs with activity against hepatitis C virus” (Bioorg Med Chem, 2020)
